The nature of series [1]: MRT in mouse tumor implanted with mouse 4T1 cells at 10 mg/kg,iv measured upto 72 hrs. The series is classed as ADME, organism-based, Neoplasm.
Series [2] is described as follows: Cmax in mouse plasma implanted with mouse 4T1 cells at 10 mg/kg,iv measured upto 72 hrs. The class given is ADME, organism-based. More on the design: dose 10 mg/kg, time < 72 hrs, route iv. Put shortly: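 BALB/c mice carried 4T1 cells implanted in the mammary fat pad and received a single iv dose of 10 mg/kg. Parent drug and released docetaxel were assayed in plasma and tumor tissue up to 72 h. Parameters came from noncompartmental analysis, n = 6, mean ± SD.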

Series [3] in a line: Prodrug conversion in mouse tumor implanted with mouse 4T1 cells assessed as MRT of docetaxel at 4 mg/kg,iv measured upto 72 hrs. As to conditions: in vivo. The series is classed as ADME, organism-based, Neoplasm.
A short description of series [4]: Half life in female Beagle dog at 2 mg/kg,iv measured upto 24 hrs. The class given is ADME, organism-based, Canis lupus familiaris. As to conditions: in vivo.
Series [5] can be described thus: MRT (0 to infinity) in Beagle dog at 4 mg/kg,iv measured upto 24 hrs. The series is classed as ADME, organism-based, Canis lupus familiaris. As to conditions: in vivo.
Series [6] can be described thus: AUC (0-infinity) in Beagle dog at 1 mg/kg,iv measured upto 24 hrs. As to conditions: in vivo. More on the design: dose 1 mg/kg, time < 24 hrs, route iv. The class given is ADME, organism-based, Canis lupus familiaris. In short, it runs like this:
(§1)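 Single iv dose: rats 2, 4 or 8 mg/kg by intravenous injection; Beagle dogs 1, 2 or 4 mg/kg by intravenous infusion. Plasma concentration–time data were analysed by sex and pooled. Reported parameters: Cmax, Tmax, AUC0−t, AUC0−∞, MRT0−∞, t1/2, CL, Vss, given as mean ± SD.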

Series [7] in a line: AUC (0-t) in male Beagle dog at 4 mg/kg,iv measured upto 24 hrs. As to conditions: in vivo. The class given is ADME, organism-based, Canis lupus familiaris. On the set-up: dose 4 mg/kg, time < 24 hrs, route iv. In short, it runs like this:
as §1

Series [8] can be described thus: Tmax in male Beagle dog at 2 mg/kg,iv measured upto 24 hrs. The class given is ADME, organism-based, Canis lupus familiaris. As to conditions: in vivo.
Series [9] is described as follows: Cmax in male rat at 4 mg/kg,iv measured upto 24 hrs. The class given is ADME, organism-based. On the set-up: time < 24 hrs, dose 4 mg/kg, route iv. The conditions noted are these: in vivo. In short, it runs like this:
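Rats were given a single iv injection at 2, 4 or 8 mg/kg. Plasma parent drug and released docetaxel were followed over time. Cmax, Tmax, AUC, MRT, t1/2, CL and Vss were reported for males, females and all animals combined.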

Series [10] is described as follows: Cmax in Beagle dog at 1 mg/kg,iv measured upto 24 hrs. The series is classed as ADME, organism-based, Canis lupus familiaris. More on the design: dose 1 mg/kg, time < 24 hrs, route iv. The conditions noted are these: in vivo. In short, it runs like this:
(§2)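 Beagle dogs were given a single iv infusion at 1, 2 or 4 mg/kg. Plasma parent drug and released docetaxel were followed over time. Cmax, Tmax, AUC, MRT, t1/2, CL and Vss were reported by sex and for all dogs combined.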

Series [11] is described as follows: Cmax in male Beagle dog at 4 mg/kg,iv measured upto 24 hrs. As to conditions: in vivo. On the set-up: time < 24 hrs, dose 4 mg/kg, route iv. The class given is ADME, organism-based, Canis lupus familiaris. In short, it runs like this:
as §2

Series [12] has as its system 4T1. The experiment in a line: Antitumor activity against mouse 4T1 cells xenografted with BALB/c mouse assessed as decrease in tumor weight at 10 mg/kg,iv administrated once per week for 4 weeks. The class given is functional, organism-based. Put shortly:
(§3)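 4T1 cells injected into the mammary fat pad of BALB/c mice; iv saline vehicle or 5, 10 or 20 mg/kg once weekly for 4 weeks; body weight, tumour volume, tumour weight, lung metastatic nodule count and metastasis score recorded; n = 10, mean ± SEM, ANOVA and Student's t test.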

Series [13] concerns 4T1. Kind of series: Antitumor activity against mouse 4T1 cells xenografted with BALB/c mouse assessed as decrease in tumor volume at 10 mg/kg,iv administrated once per week for 4 weeks. The class given is functional, organism-based. Put shortly: as §3
Series [14] can be described thus: Toxicity in BALB/c mouse xenografted with human A549/Taxol cells assessed as body weight loss at 10 mg/kg,iv administrated once per week for 3 weeks. The class given is organism-based, A549/TR. The conditions noted are these: in vivo, 504 h. (In general: In xenograft studies the graft and the host belong to different species.)
Series [15] is described as follows: Drug metabolism in mouse hepatocytes assessed as MDA-205 metabolite formation at 20 uM incubated for 180 mins. The conditions noted are these: 3 h. The series is classed as ADME, cell-based, Hepatocyte.
A short description of series [16]: Acute toxicity in Sprague-Dawley rat assessed as lethal dose at iv administration. As to conditions: in vivo. The series is classed as organism-based. Put shortly: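 Acute toxicity after a single intravenous administration. […] In dogs, an approximate lethal dose range was determined.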
Series [17] is described as follows: Toxicity in Beagle dog assessed as erythema at 3 to 18 mg/kg,iv measured upto 24 hrs. The series is classed as organism-based, Canis lupus familiaris. The conditions noted are these: in vivo, dose 3-18 mg/kg.
In series [18] the test system is 4T1. The experiment in a line: Antitumor activity against mouse 4T1 cells implanted in BALB/c mouse assessed as decrease in serum IL-6 level at 10 mg/kg,iv administrated once per week for 4 weeks by ELISA. The class given is functional, organism-based. Put shortly:
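4T1 fat-pad model in BALB/c mice, iv 5–20 mg/kg once weekly for 4 weeks, with vehicle and naive groups; serum MMP9, TIMP-1, IL-6 and S100A9 measured by mouse ELISA kits.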

Series [19] concerns 4T1. The experiment in a line: Antitumor activity against mouse 4T1 cells implanted in BALB/c mouse assessed as decrease in spleen MMP2 expression level at 5 to 20 mg/kg,iv administrated once per week for 4 weeks by western blot assay. As to conditions: dose 5-20 mg/kg. The series is classed as functional, organism-based. In short, it runs like this:
(§4)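 4T1 fat-pad model in BALB/c mice, iv once weekly for 4 weeks; MMP9, MMP2 and NOD1 in spleen, lung and tumour by western blot, β-actin loading control; bands averaged over five mice per group, representative of two independent experiments.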
A general note: In western blotting, separated proteins are transferred to a membrane and probed.

Series [20] has as its system 4T1. The experiment in a line: Antitumor activity against mouse 4T1 cells implanted in BALB/c mouse assessed as decrease in tumor MMP9 expression level at 5 to 20 mg/kg,iv administrated once per week for 4 weeks by western blot assay. The series is classed as functional, organism-based. The conditions noted are these: dose 5-20 mg/kg. Put shortly: as §4
Series [21] has as its system 4T1. The experiment in a line: Antitumor activity against mouse 4T1 cells implanted in BALB/c mouse assessed as decrease in MMP9 mRNA expression in lung at 20 mg/kg,iv administrated qd for 2 days by qRT-PCR analysis. The class given is functional, organism-based. As to conditions: time 2.0 day. In short, it runs like this: (§5)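 Day 19 after 4T1 implantation, mice randomised into five groups; iv vehicle or 20 mg/kg plus ip C12-iE-DAP (50 μg/mouse) and MDP (100 μg/mouse) once daily for 2 days; killed after 48 h; lung mRNA for MMP8, MMP9, PROK2, S100A8, S100A9 and IL-1β by qPCR; mean ± SEM.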
(In general: Quantitative PCR measures a nucleic acid by following its amplification.)

In series [22] the test system is 4T1. The experiment in a line: Antitumor activity against mouse 4T1 cells implanted in BALB/c mouse assessed as decrease in IL-1beta mRNA expression in lung at 20 mg/kg,iv administrated qd for 2 days by qRT-PCR analysis. The conditions noted are these: time 2.0 day. The series is classed as functional, organism-based. Put shortly: as §5
The subject of series [23] is 4T1. The experiment in a line: Antitumor activity against mouse 4T1 cells implanted in BALB/c mouse assessed as decrease in tumor MMP9 expression level at 5.7 mg/kg,iv administrated once per week for 4 weeks in presence of compound 5b by western blot assay. The class given is functional, organism-based. Put shortly: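 Tumour-bearing BALB/c mice (4T1 cells into mammary fat pad) given iv saline vehicle or test agents once weekly for 4 weeks. Tumours excised and probed by western blot for MMP9, MMP2 and NOD1, β-actin as loading control. Bands averaged over five mice per group; representative of two independent experiments.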

In series [24] the test system is 4T1. Kind of series: Antitumor activity against mouse 4T1 cells implanted in BALB/c mouse assessed as decrease in spleen MDSC cells at 5.7 mg/kg,iv administrated in presence of compound 5b measured after 28 days (reference value: 38%). The series is classed as functional. On the set-up: scale not given: the % may be the effect or the level left. As to conditions: time 28 day. In short, it runs like this: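 Splenocytes taken from 4T1 fat-pad tumor-bearing BALB/c mice after 28 days of tumor growth with weekly iv dosing. Cells stained with anti-CD11b PE and anti-Gr-1 FITC, and the Gr-1+CD11b+ percentage scored by flow cytometry. Eight mice per treated group, five naive. Mean ± SEM.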

The test system of series [25] is 4T1. Kind of series: Antitumor activity against mouse 4T1 cells implanted in BALB/c mouse assessed as decrease in lung injury at 5.7 mg/kg,iv administrated once per week for 4 weeks by H and E staining based assay. The class given is functional, organism-based. In short, it runs like this:
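BALB/c mice bearing orthotopic mammary fat pad 4T1 tumors, dosed iv weekly for 4 weeks with saline vehicle as control. Lung sections stained with hematoxylin and eosin and examined by light microscopy at 40× for metastasis, inflammatory infiltration and alveolar wall thickening.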

The source made the active and inactive calls.

As to `CC(=O)O[C@@]12CO[C@@H]1C[C@H](O)[C@@]1(C)C(=O)[C@H](O)C3=C(C)[C@@H](OC(=O)[C@H](OC(=O)CCC(=O)NCCCC[C@H](NC(=O)CC[C@@H](NC(=O)[C@H](C)NC(=O)/C=C/c4ccc(F)cc4Cl)C(N)=O)C(=O)O)[C@@H](NC(=O)OC(C)(C)C)c4ccccc4)C[C@@](O)([C@@H](OC(=O)c4ccccc4)[C@H]21)C3(C)C`, the MRT worked out at 132 min in [1] and 87.4 h in series [3]. Besides, the Cmax in [2] is 14.7 µM; in series [9], 37900 ng/mL; in series [10], 3880 ng/mL; in [11] it was 29600 ng/mL. Besides, the half-life in [4] was 30.9 min. For the same compound, in series [5], the MRT inf turned out to be 20.3 min. Moreover, in series [6], the AUC(0-inf) stood at 1640 ng·h/mL. Besides, the AUC(0-t) at 24 h in series [7] amounted to 15200 ng·h/mL. Also, in series [8], the Tmax worked out at 30 min. For the same compound, the outcome in [12], in series [13], in series [18], in series [21] and in series [22] was Active. Besides, the Activity result in series [14] was “Non-Toxic”; in series [17] it was “Toxic”. Besides, the Drug metabolism result in series [15] was “Metabolite_Detected”. Also, the LD50 in series [16] was found to be 13.2 mg/kg. Moreover, the result in series [19] and in series [20] was inactive.
In the case of `CC(=O)O[C@@]12CO[C@@H]1C[C@H](O)[C@@]1(C)C(=O)[C@H](O)C3=C(C)[C@@H](OC(=O)[C@H](O)[C@@H](NC(=O)OC(C)(C)C)c4ccccc4)C[C@@](O)([C@@H](OC(=O)c4ccccc4)[C@H]21)C3(C)C` [DOCETAXEL ANHYDROUS], the result in series [23] was inactive. For the same compound, in [24], the Activity came out at 32.1%. In [25], the outcome was Active.

A word on the MRT: it is a mean duration of stay, worked out from the concentration-time curve. By Cmax is commonly meant the peak of the concentration-time curve. A word on the half-life: it is the time needed for the level to fall by half in the phase considered. One may read the MRT inf as the average time that molecules of a dose stay in the body. The term AUC(0-inf) denotes total exposure, with the tail of the curve extrapolated. For orientation: AUC(0-t) means exposure summed from dosing to a finite time, without extrapolation to infinity. A word on the Tmax: it is the time at which the peak concentration occurs. A word on the LD50: it is the dose expected to kill half of the subjects tested.

The record behind these values is ChEMBL document CHEMBL5252546, “Salutaxel, a Conjugate of Docetaxel and a Muramyl Dipeptide (MDP) Analogue, Acts as Multifunctional Prodrug That Inhibits Tumor Growth and Metastasis” (J Med Chem, 2018).
